# Data published in article PMC5944575 (Clinical and Translational Science, 2018).
# How the values were obtained:
# 5‐LO [1] = details: cited from earlier work
# 5‐LO [2] = details: at‐risk patients with CAD ref 15; cited from earlier work
# [3] = system: LTB4 production in human whole blood; experiment: LTB4 production in human whole blood in vitro; format: cell-based; details: read-out: IC50, inhibition of LTB4 production
# logD = format: physicochemical; details: pH 7.4
# [4] = Human plasma protein binding; format: in vitro ADME
# Caco‐2 = experiment: Caco-2 permeability and efflux; format: in vitro ADME
# [5] = Solubility of amorphous and crystalline form; format: physicochemical; details: amorphous
# [6] = system: cytochrome P450 (CYP)3A4 and CYP3A5; experiment: In vitro metabolism studies; format: in vitro ADME
# [7] = Pharmacokinetics, single ascending dose; format: in vivo, human; details: for AUC / CL/F / CLR / t½ / Cmax: geometric mean (%CV); for Tmax: median (range)
# Outline: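 Fasted (10 h overnight) healthy men received single oral doses of amorphous suspension, n = 6 per dose. K₂EDTA plasma and pooled urine were assayed by LC-MS/MS with a ¹³C₆-labelled internal standard (validated 1–1,000 nmol/L plasma, 20–20,000 nmol/L urine). Noncompartmental analysis used log-linear trapezoidal AUC extrapolated to infinity; CL/F = dose/AUC; CLR = amount excreted unchanged/AUC.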
# [8] = Pharmacokinetics, multiple ascending dose; format: in vivo, human
# Outline: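 Amorphous oral suspension was given once daily for 10 days to fasted healthy men (n = 6 per dose), with intensive sampling on days 1 and 10. K₂EDTA plasma and urine were measured by LC-MS/MS with a ¹³C₆-labelled internal standard (validated 1–1,000 nmol/L plasma, 20–20,000 nmol/L urine). Noncompartmental analysis on actual times; CL/F = dose/AUC; CLR = amount excreted unchanged/AUC.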
# [9] = system: ex vivo calcium ionophore stimulated LTB4 production in whole blood; parameters: species or system human
# Outline: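 Lithium-heparin blood was drawn from dosed subjects 24 h before and just before dosing, then at set times after (SAD to 48 h; MAD daily predose and after last dose). Blood aliquots were stimulated in duplicate with 30 μM calcium ionophore A23187 or DMSO at 37°C, 100 rpm, for 30 min, then stopped on ice with EGTA. LTB₄ in plasma was measured by supported liquid extraction LC-MS/MS, against a baseline of the mean day 1/predose value.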
# [10] = Clinical safety and tolerability in healthy subjects; format: in vivo, human; details: for subjects reporting headache: active drug
# Outline: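 Healthy men aged 18–50 (BMI 18–30 kg/m², 50–100 kg), randomized, single-blind, placebo-controlled. SAD: single oral suspension doses of 25–1,200 mg, with sentinel pairs reviewed to 24 h. MAD: 60–600 mg once daily for 10 days. Vital signs, ECG, telemetry, clinical laboratory tests and adverse events were recorded before and after dosing and at follow-up 7–10 days post final dose.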
# [11] = Human intestinal Ussing chamber metabolism; format: in vitro ADME; details: data not shown
# [12] = 60 mg OD, day 10, geometric mean (%CV)
# [13] = 180 mg OD, day 1, geometric mean (%CV)
# [14] = 180 mg OD, day 10, geometric mean (%CV)
# [15] = 360 mg OD, day 1, geometric mean (%CV)
# [16] = 360 mg OD, day 10, geometric mean (%CV)
# [17] = 600 mg OD, day 1, geometric mean (%CV)
# [18] = 600 mg OD, day 10, geometric mean (%CV)
compound,measurement,setting,value
"C[C@H](C#Cc1ccc(Cc2ccc(F)cc2)s1)N(O)C(N)=O [VIA‐2291, Atreleuton]",ex vivo stimulated LTB4 production,5‐LO [1]; patients with ACS ref 13,reduced
same,noncalcified plaque volume,5‐LO [1]; patients with ACS ref 13,reduced
same,left ventricular ejection fraction,"5‐LO [1]; patients with ACS, dose dependent ref 13, 14",improved
CC(c1cc2ccccc2s1)N(O)C(N)=O (centres unmarked) [zileuton],flow‐mediated dilation in the brachial artery,5‐LO [2],improved
same,leukotriene production in blood,5‐LO [2],inhibited
Cc1cc(-c2ccc(C(=O)[C@@H]3CCCC[C@H]3C(=O)Nc3cnn4c3C(=O)NCC4)cc2)n[nH]1 [AZD5718],IC50,[3],0.039 µM
same,logD,logD,2.9
same,human plasma protein binding,[4],95.7%
same,Papp,Caco‐2,24 10^−6 cm/s
same,efflux ratio,Caco‐2,7.4
same,solubility,[5],20 µM
same,CYP‐isoforms involved in the metabolism,[6],(CYP)3A4 and CYP3A5
same,AUC,[7]; 25 mg single dose,376.3 (38.1) nmol*h/L
same,CL/F,[7]; 25 mg single dose,148.8 (38.1) L/h
same,CLR,[7]; 25 mg single dose,0.68 (39.4) L/h
same,t½,[7]; 25 mg single dose,10.3 (51.0) h
same,Tmax,[7]; 25 mg single dose,3.0 (1.0–6.0) h
same,AUC,[7]; 50 mg single dose,727.0 (15.4) nmol*h/L
same,CL/F,[7]; 50 mg single dose,153.9 (15.4) L/h
same,CLR,[7]; 50 mg single dose,0.62 (14.7) L/h
same,Cmax,[7]; 50 mg single dose,81.6 nM
same,t½,[7]; 50 mg single dose,12.5 (33.3) h
same,Tmax,[7]; 50 mg single dose,1.0 (1.0–3.0) h
same,AUC,[7]; 100 mg single dose,"1,441 (45.3) nmol*h/L"
same,CL/F,[7]; 100 mg single dose,155.6 (45.3) L/h
same,CLR,[7]; 100 mg single dose,0.66 (41.0) L/h
same,Cmax,[7]; 100 mg single dose,170 nM
same,t½,[7]; 100 mg single dose,12.7 (35.7) h
same,Tmax,[7]; 100 mg single dose,1.0 (0.5–3.0) h
same,AUC,[7]; 300 mg single dose,"8,462 (20.1) nmol*h/L"
same,CL/F,[7]; 300 mg single dose,79.4 (20.1) L/h
same,CLR,[7]; 300 mg single dose,0.67 (23.7) L/h
same,Cmax,[7]; 300 mg single dose,2360 nM
same,t½,[7]; 300 mg single dose,13.7 (43.9) h
same,Tmax,[7]; 300 mg single dose,1.0 (0.5–1.0) h
same,AUC,[7]; 600 mg single dose,"18,810 (42.1) nmol*h/L"
same,CL/F,[7]; 600 mg single dose,71.5 (42.1) L/h
same,CLR,[7]; 600 mg single dose,0.70 (15.4) L/h
same,Cmax,[7]; 600 mg single dose,5050 nM
same,t½,[7]; 600 mg single dose,11.4 (18.0) h
same,Tmax,[7]; 600 mg single dose,1.0 (1.0–2.0) h
same,AUC,"[7]; 1,200 mg single dose","35,840 (33.8) nmol*h/L"
same,CL/F,"[7]; 1,200 mg single dose",75.0 (33.8) L/h
same,CLR,"[7]; 1,200 mg single dose",0.62 (12.1) L/h
same,Cmax,"[7]; 1,200 mg single dose",6880 nM
same,t½,"[7]; 1,200 mg single dose",10.3 (19.0) h
same,Tmax,"[7]; 1,200 mg single dose",1.5 (1.0–2.0) h
same,relative bioavailability of the crystalline formulation compared with the amorphous formulation,"[7]; SAD, oral suspensions, results not presented",much lower
same,mean terminal half‐life,"[7]; after single dose administration and at steady state, all doses",10 to 12 h
same,dose‐linearity of exposure,"[7]; single and multiple administration, except Ctrough in the MAD",more than dose proportional increase in exposure
same,median Tmax,"[7]; single and multiple dose, amorphous suspension, fasted",~1 h
same,renal clearance as share of total oral clearance,[7]; unchanged drug in urine,~1%
same,AUCτ,"[8]; 60 mg OD, day 1, geometric mean (%CV)","1,018 (22.4) nmol*h/L"
same,Tmax,"[8]; 60 mg OD, day 1, median (range)",0.8 (0.5–2.0) h
same,Cmax,"[8]; 60 mg OD, day 1, oral amorphous suspension, N = 6, geometric mean (%CV)",167 nM
same,AUCτ,[8]; [12],"1,386 (27.4) nmol*h/L"
same,CL/F,[8]; [12],96.9 (27.4) L/h
same,CLR,[8]; [12],0.64 (16.0) L/h
same,Cmax,[8]; [12],220 nM
same,t½,[8]; [12],11.6 (6.7) h
same,Tmax,"[8]; 60 mg OD, day 10, median (range)",0.5 (0.5–1.0) h
same,AUCτ,[8]; [13],"3,732 (41.2) nmol*h/L"
same,Cmax,[8]; [13],847 nM
same,Tmax,"[8]; 180 mg OD, day 1, median (range)",1.0 (1.0–1.0) h
same,AUCτ,[8]; [14],"5,128 (46.9) nmol*h/L"
same,CL/F,[8]; [14],78.6 (46.9) L/h
same,CLR,[8]; [14],0.75 (16.0) L/h
same,Cmax,[8]; [14],1240 nM
same,t½,[8]; [14],11.2 (13.0) h
same,Tmax,"[8]; 180 mg OD, day 10, median (range)",1.0 (1.0–1.0) h
same,AUCτ,[8]; [15],"10,350 (28.8) nmol*h/L"
same,Cmax,[8]; [15],2560 nM
same,Tmax,"[8]; 360 mg OD, day 1, median (range)",1.0 (1.0–2.0) h
same,AUCτ,[8]; [16],"12,760 (31.0) nmol*h/L"
same,CL/F,[8]; [16],63.1 (31.0) L/h
same,CLR,[8]; [16],0.99 (5.2) L/h
same,Cmax,[8]; [16],3210 nM
same,t½,[8]; [16],9.1 (10.7) h
same,Tmax,"[8]; 360 mg OD, day 10, median (range)",1.0 (1.0–1.0) h
same,AUCτ,[8]; [17],"16,290 (48.6) nmol*h/L"
same,Cmax,[8]; [17],4930 nM
same,Tmax,"[8]; 600 mg OD, day 1, median (range)",1.0 (1.0–1.0) h
same,AUCτ,[8]; [18],"23,170 (47.4) nmol*h/L"
same,CL/F,[8]; [18],58.0 (47.4) L/h
same,CLR,[8]; [18],0.72 (23.3) L/h
same,Cmax,[8]; [18],5690 nM
same,t½,[8]; [18],9.9 (29.2) h
same,Tmax,"[8]; 600 mg OD, day 10, median (range)",1.5 (1.0–3.0) h
same,accumulation on repeated dosing,"[8]; Ctrough, once daily dosing",small accumulation
same,time to steady state,"[8]; repeated once daily dosing, Ctrough, visual inspection",~3 days
same,LTB4 production inhibition throughout the day,"[9]; MAD, 180, 360, and 600 mg doses, last day of repeated dosing",> 80%
same,mean LTB4 inhibition throughout the whole day,"[9]; SAD, single doses of 300–1,200 mg",> 80%
same,fold lower IC50 for ex vivo stimulated LTB4 inhibition,[9]; compared with both AM103 and VIA2291,~100 fold
same,subjects experiencing an AE on active drug,[10]; MAD study,10 subjects
same,subjects reporting headache,[10]; MAD study,five
same,serious adverse events,"[10]; SAD 25–1,200 mg and MAD 60–600 mg",no serious adverse events
same,safety and tolerability findings,"[10]; SAD and MAD, healthy subjects",No clinically relevant safety and tolerability findings
same,subjects experiencing an AE on active drug,[10]; SAD study,17 subjects
same,subjects reporting headache,[10]; SAD study,three
same,maximal tolerated dose,"[10]; up to 1,200 mg single, 600 mg OD for 10 days",not established
same,metabolism kinetics,[11],saturable metabolism
